One block for each molecule: values may come before it. The source made the active and inactive calls. The calls are words filed in the database; no cut-off is given here.
Legend:
[1] = Growth inhibition of human RPMI8266 cells; type: functional
In short: (§1)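 Five-dose testing was run within the NCI (Bethesda) in vitro Anticancer Screen Program on a panel of 53 human tumour cell lines from nine cancer types. Growth inhibition is reported as GI50.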

[2] = test system: K562; experiment: Growth inhibition of human K562 cells; type: functional; in short: as §1
[3] = test system: A549; experiment: Growth inhibition of human A549 cells; type: functional; in short: as §1
[4] = test system: EKVX; experiment: Growth inhibition of human EKVX cells; type: functional; in short: as §1
[5] = test system: HOP-62; experiment: Growth inhibition of human HOP62 cells; type: functional; in short: as §1
[6] = test system: HOP-92; experiment: Growth inhibition of human HOP92 cells; type: functional; in short: as §1
[7] = test system: NCI-H226; experiment: Growth inhibition of human NCI-H226 cells; type: functional; in short: as §1
[8] = test system: NCI-H23; experiment: Growth inhibition of human NCI-H23 cells; type: functional; in short: as §1
[9] = test system: NCI-H322M; experiment: Growth inhibition of human NCI-H322M cells; type: functional; in short: as §1
[10] = test system: NCI-H460; experiment: Growth inhibition of human NCI-H460 cells; type: functional; in short: as §1
[11] = test system: NCI-H522; experiment: Growth inhibition of human NCI-H522 cells; type: functional; in short: as §1
[12] = test system: COLO 205; experiment: Growth inhibition of human COLO205 cells; type: functional; in short: as §1
[13] = test system: HCC 2998; experiment: Growth inhibition of human HCC2998 cells; type: functional; in short: as §1
[14] = test system: HCT-116; experiment: Growth inhibition of human HCT116 cells; type: functional; in short: as §1
[15] = test system: HCT-15; experiment: Growth inhibition of human HCT15 cells; type: functional; in short: as §1
[16] = test system: HT-29; experiment: Growth inhibition of human HT-29 cells; type: functional; in short: as §1
[17] = test system: KM12; experiment: Growth inhibition of human KM12 cells; type: functional; in short: as §1
[18] = test system: SW-620; experiment: Growth inhibition of human SW620 cells; type: functional
In short: (§2)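 Compounds that passed a preliminary screen were tested at five doses in the NCI (Bethesda) in vitro Anticancer Screen Program against a 53-line human tumour panel spanning leukemia, lung, colon, CNS, melanoma, ovarian, renal, prostate and breast. Growth inhibition is reported as GI50.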

[19] = test system: SF-268; experiment: Growth inhibition of human SF268 cells; type: functional; in short: as §1
[20] = test system: SF-295; experiment: Growth inhibition of human SF295 cells; type: functional; in short: as §1
[21] = test system: SF-539; experiment: Growth inhibition of human SF539 cells; type: functional; in short: as §1
[22] = test system: SNB-19; experiment: Growth inhibition of human SNB19 cells; type: functional; in short: as §2
[23] = test system: SNB-75; experiment: Growth inhibition of human SNB75 cells; type: functional; in short: as §2
[24] = test system: U-251; experiment: Growth inhibition of human U251 cells; type: functional; in short: as §2
[25] = test system: A498; experiment: Growth inhibition of human A498 cells; type: functional; in short: as §1
[26] = test system: 786-0; experiment: Growth inhibition of human 786-0 cells; type: functional; in short: as §1
[27] = test system: ACHN; experiment: Growth inhibition of human ACHN cells; type: functional; in short: as §1
[28] = test system: CAKI-1; experiment: Growth inhibition of human Caki1 cells; type: functional; in short: as §1
[29] = test system: RXF 393; experiment: Growth inhibition of human RXF393 cells; type: functional; in short: as §1
[30] = test system: SN12C; experiment: Growth inhibition of human SN12C cells; type: functional; in short: as §2
[31] = test system: TK-10; experiment: Growth inhibition of human TK10 cells; type: functional; in short: as §2
[32] = test system: UO-31; experiment: Growth inhibition of human UO31 cells; type: functional; in short: as §2
[33] = test system: PC-3; experiment: Growth inhibition of human PC3 cells; type: functional; in short: as §1
[34] = test system: OVCAR-3; experiment: Growth inhibition of human OVCAR-3 cells; type: functional; in short: as §1
[35] = test system: OVCAR-4; experiment: Growth inhibition of human OVCAR4 cells; type: functional; in short: as §1
[36] = test system: OVCAR-5; experiment: Growth inhibition of human OVCAR5 cells; type: functional; in short: as §1
[37] = test system: OVCAR-8; experiment: Growth inhibition of human OVCAR8 cells; type: functional; in short: as §1
[38] = test system: NCI/ADR-RES; experiment: Growth inhibition of human NCI/ADR-RES cells; type: functional; in short: as §1
[39] = test system: SK-OV-3; experiment: Growth inhibition of human SKOV3 cells; type: functional; in short: as §2
[40] = test system: MCF7; experiment: Growth inhibition of human MCF7 cells; type: functional; in short: as §1
[41] = test system: MDA-MB-231; experiment: Growth inhibition of human MDA-MB-231 cells; type: functional; in short: as §1
[42] = Growth inhibition of human Hs 578T cells; type: functional; in short: as §1
[43] = test system: BT-549; experiment: Growth inhibition of human BT549 cells; type: functional; in short: as §1
[44] = test system: T47D; experiment: Growth inhibition of human T47D cells; type: functional; in short: as §2
[45] = test system: LOX IMVI; experiment: Growth inhibition of human LOXIMVI cells; type: functional; in short: as §1
[46] = test system: Malme-3M; experiment: Growth inhibition of human MALME-3M cells; type: functional; in short: as §1
[47] = test system: M14; experiment: Growth inhibition of human M14 cells; type: functional; in short: as §1
[48] = test system: MDA-MB-435; experiment: Growth inhibition of human MDA-MB-435 cells; type: functional; in short: as §1
[49] = test system: SK-MEL-2; experiment: Growth inhibition of human SK-MEL-2 cells; type: functional; in short: as §1
[50] = test system: SK-MEL-28; experiment: Growth inhibition of human SK-MEL-28 cells; type: functional; in short: as §1
[51] = test system: SK-MEL-5; experiment: Growth inhibition of human SK-MEL-5 cells; type: functional; in short: as §1
[52] = test system: UACC-257; experiment: Growth inhibition of human UACC257 cells; type: functional; in short: as §2
[53] = test system: UACC-62; experiment: Growth inhibition of human UACC62 cells; type: functional; in short: as §2
[54] = test system: MCF7; experiment: Cell cycle arrest in human MCF7 cells assessed as accumulation at G0 phase at 10 uM after 24 hrs by FACS analysis; type: functional
In short: (§3)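 MCF-7 breast carcinoma cells were exposed to 10 µM test compound for 24 h, with DMSO as the vehicle control. Cell-cycle distribution was read by FACS as the percentage of cells in G0, G1, S and G2/M.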

[55] = test system: MCF7; experiment: Cell cycle arrest in human MCF7 cells assessed as accumulation at G1 phase at 10 uM after 24 hrs by FACS analysis; type: functional; in short: as §3
[56] = test system: MCF7; experiment: Cell cycle arrest in human MCF7 cells assessed as accumulation at S phase at 10 uM after 24 hrs by FACS analysis; type: functional; in short: as §3
[57] = test system: MCF7; experiment: Cell cycle arrest in human MCF7 cells assessed as accumulation at G2/M phase at 10 uM after 24 hrs by FACS analysis; type: functional; in short: as §3
[58] = test system: MCF7; experiment: Cell cycle arrest in human MCF7 cells assessed as accumulation at G0 phase at 30 uM after 24 hrs by FACS analysis; type: functional
In short: (§4)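 MCF-7 cells were treated at 30 µM for 24 h alongside a DMSO control. Fractions in G0, G1, S and G2/M phases were measured by FACS, and values are means of three experiments.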

[59] = test system: MCF7; experiment: Cell cycle arrest in human MCF7 cells assessed as accumulation at G1 phase at 30 uM after 24 hrs by FACS analysis; type: functional; in short: as §4
[60] = test system: MCF7; experiment: Cell cycle arrest in human MCF7 cells assessed as accumulation at S phase at 30 uM after 24 hrs by FACS analysis; type: functional; in short: as §4
[61] = test system: MCF7; experiment: Cell cycle arrest in human MCF7 cells assessed as accumulation at G2/M phase at 30 uM after 24 hrs by FACS analysis; type: functional; in short: as §4
[62] = test system: MCF7; experiment: Induction of apoptosis in human MCF7 cells assessed as decrease in procaspase 7 level at 30 uM after 24 hrs by Western blot analysis; type: functional, cell-based
In short: (§5)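 MCF-7 breast carcinoma cells were exposed to 30 µM compound for 24 h, with CA-4 as positive control. Cell lysates were then immunoblotted with antibodies to procaspase-7 and cleavage-specific PARP, using β-actin as loading control.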

[63] = test system: MCF7; experiment: Induction of apoptosis in human MCF7 cells assessed as […] in PARP cleavage at 30 uM after 24 hrs by Western blot analysis; type: functional, cell-based; in short: as §5

- GI50 [2]: 500 nM
- GI50 [3]: 4030 nM
- GI50 [7]: 14600 nM
- GI50 [8]: 1430 nM
- GI50 [9]: 2020 nM
- GI50 [10]: 1400 nM
- GI50 [11]: 950 nM
- GI50 [12]: 1510 nM
- GI50 [13]: 1260 nM
- GI50 [14]: 330 nM
- GI50 [15]: 1130 nM
- GI50 [16]: 660 nM
- GI50 [18]: 390 nM
- GI50 [24]: 630 nM
- GI50 [26]: 1380 nM
- GI50 [27]: 1600 nM
- GI50 [33]: 3260 nM
- GI50 [34]: 1230 nM
- GI50 [35]: 1880 nM
- GI50 [36]: 1880 nM
- GI50 [37]: 1620 nM
- GI50 [39]: 3270 nM
- GI50 [40]: 310 nM
- GI50 [41]: 2170 nM
- GI50 [43]: 1930 nM
- GI50 [44]: 2190 nM
- GI50 [48]: 1200 nM
- GI50 [49]: 2060 nM
- GI50 [50]: 1740 nM
- GI50 [51]: 1400 nM
Compound: COc1cc(/C=C/C(=O)c2cccc(-n3cc(-c4ccccc4)[nH]c3=O)c2)cc(OC)c1OC
- GI50 [1]: 620 nM
- GI50 [4]: 2300 nM
- GI50 [5]: 4120 nM
- GI50 [6]: 10800 nM
- GI50 [17]: 1370 nM
- GI50 [19]: 1920 nM
- GI50 [20]: 1900 nM
- GI50 [21]: 1680 nM
- GI50 [22]: 2350 nM
- GI50 [23]: 4470 nM
- GI50 [25]: 2650 nM
- GI50 [28]: 1750 nM
- GI50 [29]: 1710 nM
- GI50 [30]: 2090 nM
- GI50 [31]: 3020 nM
- GI50 [32]: 1510 nM
- GI50 [38]: 1100 nM
- GI50 [42]: 3410 nM
- GI50 [45]: 480 nM
- GI50 [46]: 1310 nM
- GI50 [47]: 1350 nM
- GI50 [52]: 1520 nM
- GI50 [53]: 1520 nM
- Activity [54]: 8.19%
- Activity [55]: 54.85%
- Activity [56]: 17.5%
- Activity [57]: 19.46%
- Activity [58]: 52.34%
- Activity [59]: 39.08%
- Activity [60]: 5.6%
- Activity [61]: 3.02%

Compound: COc1cc(/C=C/C(=O)c2cccc(N)c2)cc(OC)c1OC
- Activity [54]: 2.87%
- Activity [55]: 56.17%
- Activity [56]: 14.96%
- Activity [57]: 23.57%
- Activity [58]: 22.58%
- Activity [59]: 52.31%
- Activity [60]: 9.31%
- Activity [61]: 15.8%
- Activity [62]: inactive
- Activity [63]: inactive
